These results are taken from ChEMBL document CHEMBL1142527, “Tricyclic [1,2,4]triazine 1,4-dioxides as hypoxia selective cytotoxins” (J Med Chem, 2008).

Series [1] concerns HT-29. The series is described as follows: Hypoxic cytotoxicity ratio, ratio of aerobic IC50 to anoxic IC50 for human HT-29 cells. The class given is functional.
Series [2] concerns HT-29. Put plainly: Drug diffusion coefficient in human HT-29 multicellular layer under 95% oxygen by liquid scintillation counting. It counts as ADME, cell-based. In a few lines:
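Tissue diffusion coefficient D measured in HT29 multicellular layers held under 95% O₂ to suppress bioreductive metabolism. Reported as ×10⁻⁷ cm²s⁻¹.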

Series [3] has as its system HT-29. The series is described as follows: Metabolic stability in human HT-29 multicellular layer assessed as apparent first-order rate constant under anoxic condition. The class given is ADME, cell-based. In a few lines: (§1)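 Stirred single-cell suspensions of anoxic HT29 cells are exposed for 3 h at a drug concentration giving roughly one log kill by 1 h. Clonogenic survival is followed, and extracellular drug is monitored by HPLC. Concentration-time data are fitted for the apparent first-order metabolic rate constant k_met, scaled to MCL cell density. CT₁₀ and M₁₀ (drug metabolized at 10% survival) are interpolated from the fitted PK/PD model.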

Series [4] deals with HT-29. The series is described as follows: Cytotoxicity against human HT-29 cells assessed as AUC-time curve providing 10% surviving fraction by clonogenic assay. It counts as functional.
Series [5] deals with HT-29. The series is described as follows: Drug metabolism in human HT-29 cells assessed as amount of drug metabolized for one log of cell kill at their CT10 concentration for 1 hr. It counts as ADME, cell-based. The following applies: ht-29, 1 h. In a few lines: as §1
The nature of series [6]: Solubility at 22 degC in culture medium in presence of 5% fetal calf serum. It counts as physicochemical. The following applies: culture medium with 5% fetal calf serum; read-out: solubility. In a few lines:
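Solubility of the HCl salts is determined in culture medium containing 5% fetal calf serum at 22 °C.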

The subject of series [7] is HT-29. The series is described as follows: Cytotoxicity against human HT-29 cells after 4 hrs under strict hypoxic condition. It counts as functional, cell-based.
Series [8] relates to SiHa. Put plainly: Cytotoxicity against human SiHa cells after 4 hrs under strict hypoxic condition. The class given is functional, cell-based.
In series [9] the test system is SiHa. The series is described as follows: Hypoxic cytotoxicity ratio, ratio of aerobic IC50 to anoxic IC50 for human SiHa cells. It counts as functional.

Take `COc1ccc2c(c1)[n+]([O-])c(NCCN(C)C)n[n+]2[O-]`: the “Ratio IC50” value in the series on HT-29 [1] is recorded as 89. The compound further registered a D with HT-29 [2] of 2.3e-07 cm²/s. In addition, the Activity in the series with HT-29 [3] was found to be 0.54 min⁻¹; with HT-29 [4], 26.1 µM·h; with HT-29 [5], 1635 µM.

By solubility is commonly meant the dissolved amount per volume that the medium holds. One may read the IC50 as the concentration at which inhibition is half-maximal. `CCc1n[n+]([O-])c2cc3c(cc2[n+]1[O-])CC(CCN1CCOCC1)C3` (stereo not drawn): the solubility in series [6] was greater than 51 mM. Further, the IC50 was 3.6 µM with HT-29 [7] (Homo sapiens, HT-29, 4 h) and 1300 nM in the series with SiHa [8] (Homo sapiens, SiHa, 4 h). Also, the “Ratio IC50” value with HT-29 [1] is 36; in the series on SiHa [9], 84. Further, the Activity in the series with HT-29 [3] turned out to be 0.54 min⁻¹; in the series on HT-29 [4], 15.8 µM·h; with HT-29 [5], 984 µM.

Turning to `CCc1n[n+]([O-])c2cc3c(cc2[n+]1[O-])CC(CN1CCOCC1)C3` (stereo not drawn), the solubility in [6] was determined as 43 mM. Besides, the IC50 with HT-29 [7] (Homo sapiens, HT-29, 4 h) turned out to be 4.8 µM; with SiHa [8] (Homo sapiens, SiHa, 4 h), 2400 nM. The entries for the “Ratio IC50” value in the series on HT-29 [1] and in the series with SiHa [9] were 31 and 62, respectively. For the same compound, the Activity in the series on HT-29 [3] amounted to 0.54 min⁻¹; in the series with HT-29 [4], 24.1 µM·h; in the series with HT-29 [5] it was 1544 µM.

Turning to `CN(C)CCNc1n[n+]([O-])c2cc3c(cc2[n+]1[O-])CCO3`, the solubility in series [6] is greater than 48 mM. In addition, the IC50 came out at 2.4 µM with HT-29 [7] (ht-29) and 300 nM in the series on SiHa [8] (siha). The “Ratio IC50” value in the series on HT-29 [1] turned out to be 23; in the series on SiHa [9], 87. Also, in the series on HT-29 [2], the D was found to be 4.3e-07 cm²/s. Further, the Activity amounted to 3.15 min⁻¹ in the series on HT-29 [3], 18.6 µM·h with HT-29 [4] and 6732 µM with HT-29 [5] (1 h).

Consider `CCc1n[n+]([O-])c2cc3c(cc2[n+]1[O-])CC(CCO)C3` (stereo not drawn), for which the solubility in series [6] was 2 mM. Besides, the IC50 was 7.7 µM with HT-29 [7] (Homo sapiens, HT-29, 4 h) and 2900 nM in the series on SiHa [8] (Homo sapiens, SiHa, 4 h). The “Ratio IC50” value in the series with HT-29 [1] was 102; with SiHa [9], 86. Further, the results for the Activity in the series with HT-29 [3], in the series on HT-29 [4] and in the series on HT-29 [5] were 0.54 min⁻¹, 41.3 µM·h and 2641 µM, respectively.

Regarding `[O-][n+]1nc(CCCN2CCOCC2)[n+]([O-])c2cc3c(cc21)CCO3`, in [6], the solubility worked out at 51 mM. For the same compound, the IC50 with HT-29 [7] (Homo sapiens, HT-29, 4 h) is 8.9 µM; in the series on SiHa [8] (Homo sapiens, SiHa, 4 h) it was 5100 nM. In addition, the “Ratio IC50” value in the series on HT-29 [1] is 25; in the series with SiHa [9], 43. In addition, the Activity with HT-29 [3] turned out to be 0.31 min⁻¹; with HT-29 [4], 27.6 µM·h; in the series with HT-29 [5], 986 µM.

Consider `[O-][n+]1nc(CCCN2CCOCC2)[n+]([O-])c2cc3c(cc21)CC(CO)C3` (stereo not drawn), for which, in series [6], the solubility was found to be 48 mM. Besides, the IC50 was determined as 2.4 µM with HT-29 [7] (Homo sapiens, HT-29, 4 h) and 1800 nM with SiHa [8] (Homo sapiens, SiHa, 4 h). Also, the “Ratio IC50” value in the series with HT-29 [1] was found to be 121; in the series with SiHa [9], 206. Further, the results for the Activity in the series on HT-29 [3], in the series with HT-29 [4] and with HT-29 [5] were 0.9 min⁻¹, 24.4 µM·h and 2533 µM, respectively.

For the compound `CN(C)CCNc1n[n+]([O-])c2cc3c(cc2[n+]1[O-])CCC3`, the solubility in [6] was greater than 51 mM. The IC50 worked out at 2.3 µM in the series on HT-29 [7] (Homo sapiens, HT-29, 4 h) and 700 nM in the series with SiHa [8] (Homo sapiens, SiHa, 4 h). The “Ratio IC50” value with HT-29 [1] came out at 152; in the series on SiHa [9] it was 111. The D with HT-29 [2] was found to be 5.9e-07 cm²/s. Besides, the Activity was 0.44 min⁻¹ in the series with HT-29 [3], 16 µM·h in the series with HT-29 [4] and 815 µM in the series with HT-29 [5].

Take `CCCN(CCC)CCNc1n[n+]([O-])c2cc3c(cc2[n+]1[O-])CCC3`: in series [6], the solubility was 20 mM. Further, the IC50 stood at 2.5 µM in the series on HT-29 [7] (Homo sapiens, HT-29, 4 h) and 700 nM in the series on SiHa [8] (Homo sapiens, SiHa, 4 h). Further, the “Ratio IC50” value came out at 77 in the series with HT-29 [1] and 91 in the series on SiHa [9]. The same compound showed a D in the series with HT-29 [2] of 1.92e-06 cm²/s. For the same compound, the Activity in the series with HT-29 [3] came out at 1.07 min⁻¹; in the series on HT-29 [4] it was 31.8 µM·h; in the series on HT-29 [5], 3941 µM.

`[O-][n+]1nc(NCCN2CCCCC2)[n+]([O-])c2cc3c(cc21)CCC3`: the solubility in series [6] is 1.9 mM. For the same compound, the IC50 was 5.8 µM in the series with HT-29 [7] (Homo sapiens, HT-29, 4 h) and 1300 nM in the series on SiHa [8] (Homo sapiens, SiHa, 4 h). For the same compound, the “Ratio IC50” value in the series with HT-29 [1] was determined as 49; in the series on SiHa [9] it was 143. The D in the series with HT-29 [2] is 1.19e-06 cm²/s. Also, the Activity with HT-29 [3] was determined as 1.25 min⁻¹; in the series with HT-29 [4], 15.6 µM·h; in the series on HT-29 [5] it was 2444 µM.

On to `CN(C)CCNc1n[n+]([O-])c2c3c(ccc2[n+]1[O-])CCC3`, for which, in [6], the solubility is greater than 54 mM. In addition, the IC50 was 3 µM in the series with HT-29 [7] (Homo sapiens, HT-29, 4 h) and 1600 nM in the series with SiHa [8] (Homo sapiens, SiHa, 4 h). The figures for the “Ratio IC50” value in the series on HT-29 [1] and with SiHa [9] were 67 and 99, respectively. In the series with HT-29 [2], the D is 8.4e-07 cm²/s. The Activity was determined as 0.74 min⁻¹ with HT-29 [3], 26.3 µM·h in the series with HT-29 [4] and 2219 µM with HT-29 [5].

As to `Nc1n[n+]([O-])c2ccccc2[n+]1[O-]` [TIRAPAZAMINE], the D in the series on HT-29 [2] came to 4.04e-07 cm²/s. The Activity came out at 24.3 µM·h in the series with HT-29 [4] and 1698 µM in the series on HT-29 [5].
